Source: ChEMBL document CHEMBL1123024, “5,6-Diaryl-2,3-dihydroimidazo[2,1-b]thiazoles: a new class of immunoregulatory antiinflammatory agents” (1985)

What was measured:
[1] = species on record: Mus musculus; test: Immunoregulatory activity against mouse contact sensitivity was evaluated as percent change; assay type: functional
Procedure, shortened: (§1)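 Male C57B1/6 mice were sensitized with 0.1 mL of 5% oxazolone in absolute ethanol on the clipped abdomen. At 45 h the left hind leg was challenged with 5% oxazolone. Compound was given po in 0.5% tragacanth. Edema was read plethysmographically 24 h later as left minus right leg volume. Six mice vs eight controls; Student's t test.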

[2] = system: Rattus norvegicus; test: Percent change in nonimmune L16 inflammatory lesions in rat adjuvant-induced arthritis at 50 mg/kg; assay type: functional
Procedure, shortened: (§2)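 Male Wistar rats received 0.75 mg M. butyricum in paraffin oil intradermally into the left hindpaw. Compounds were given daily po in 0.5% tragacanth from the injection day for 17 days, skipping days 4, 5, 11 and 12. Leg volumes were read by mercury displacement: left leg on day 3, both legs on day 16. Eight treated rats vs 16 vehicle controls; Student's t test. ED25 is the dose giving a 25% volume decrease, from at least three doses, with 95% limits by Fieller's theorem.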

[3] = system: Rattus norvegicus; test: Percent change in immune R16 inflammatory lesions in rat adjuvant-induced arthritis at 50 mg/kg; assay type: functional; procedure, shortened: as §2
[4] = system: Rattus norvegicus; test: Percent change in nonimmune L3 inflammatory lesions in rat adjuvant-induced arthritis at 50 mg/kg; assay type: functional; procedure, shortened: as §2
[5] = system: Rattus norvegicus; test: Compound was tested by carrageenan -induced paw edema for percent change in paw volume of control sham operated rats at 100 mg/kg.; assay type: functional
Procedure, shortened: (§3)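 Normal, adrenalectomized or sham-operated Lewis rats were dosed po in 0.5% tragacanth, hydrated. 1 h later paw volume was read, then […] of 1% carrageenan in 0.9% saline was injected into the right hindpaw plantar surface. Volume was re-read at 3 h. Percent change, treated vs control; Student's t test.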

[6] = system: Rattus norvegicus; test: Compound was tested by carrageenan -induced paw edema for percent change in paw volume of control sham operated rats at 50 mg/kg.; assay type: functional; procedure, shortened: as §3
[7] = species on record: Rattus norvegicus; test: animal or person
[8] = species on record: Rattus norvegicus; test: animal or person; remark: listed apart in the source
[9] = species on record: Rattus norvegicus; test: animal or person; remark: listed apart in the source
[10] = system: Rattus norvegicus; test: The compound was tested for percent change in nonimmune L16 inflammatory lesions in rat adjuvant-induced arthritis at 50 mg/kg; assay type: functional; procedure, shortened: as §2
[11] = system: Rattus norvegicus; test: The compound was tested for percent change in nonimmune L3 inflammatory lesions in rat adjuvant-induced arthritis at 50 mg/kg; the % change was not statistically significant; assay type: functional; procedure, shortened: as §2
[12] = system: Rattus norvegicus; test: The compound was tested for percent change in immune R16 inflammatory lesions in rat adjuvant-induced arthritis at 50 mg/kg; the % change was not statistically significant; assay type: functional; procedure, shortened: as §2
[13] = species on record: Mus musculus; test: Immunoregulatory activity against oxazolone induced mouse contact sensitivity was evaluated as percent change; the % change was not statistically significant; assay type: functional, organism-based; procedure, shortened: as §1
[14] = species on record: Mus musculus; test: Immunoregulatory activity against oxazolone induced mouse contact sensitivity was evaluated as percent change; assay type: functional; procedure, shortened: as §1
[15] = system: Rattus norvegicus; test: The compound was tested for percent change in nonimmune L3 inflammatory lesions in rat adjuvant-induced arthritis at 50 mg/kg; the %change is Not statistically significant; assay type: functional; procedure, shortened: as §2
[16] = system: Rattus norvegicus; test: The compound was tested for percent change in nonimmune L16 inflammatory lesions in rat adjuvant-induced arthritis at 50 mg/kg; the %change is Not statistically significant; assay type: functional; procedure, shortened: as §2
[17] = system: Rattus norvegicus; test: The compound was tested for percent change in immune R16 inflammatory lesions in rat adjuvant-induced arthritis at 50 mg/kg; the %change is Not statistically significant; assay type: functional; procedure, shortened: as §2
[18] = system: Rattus norvegicus; test: The compound was tested for percent change in immune R16 inflammatory lesions in rat adjuvant-induced arthritis at 50 mg/kg; assay type: functional; procedure, shortened: as §2
[19] = system: Rattus norvegicus; test: Compound was tested by carrageenan-induced paw edema for percent change in paw volume of control sham operated rats at 50 mg/kg; the %change is Not statistically significant; assay type: functional; procedure, shortened: as §3

Cl.Fc1ccc(-c2nc3n(c2-c2ccc(F)cc2)CCS3)cc1
Change [1]: 79% | Change [2]: -36% | Change [3]: -49% | Change [4]: -39% | Change [5]: 6% | Change [6]: -9%

COc1ccc(-c2c(-c3ccccc3)nc3n2CCS3)cc1OC
Change [1]: 69% | Change [2]: 1% | Change [3]: 11% | Change [4]: 5%

c1ccc([C@H]2CN3CCSC3=N2)cc1 [LEVAMISOLE]
ED25 [7]: 44.4 mg/kg | ED25 [8]: 73.4 mg/kg | ED25 [9]: 127 mg/kg

CCSc1nc(-c2ccc(OC)cc2)c(-c2ccc(OC)cc2)n1CC
Change [1]: 65% | Change [2]: -9% | Change [3]: -8% | Change [4]: -6%

CCCCOc1ccc(-c2nc3n(c2-c2ccc(OCCCC)cc2)CCS3)cc1
Change [1]: 130% | Change [2]: 2% | Change [3]: 2% | Change [4]: 5%

Brc1ccc(-c2nc3n(c2-c2ccc(Br)cc2)CCS3)cc1
Change [1]: 71% | Change [2]: -42% | Change [3]: -46% | Change [4]: -25%

COc1ccc(-c2nc3n(c2-c2ccc(OC)cc2)C(=O)CS3)cc1
Change [1]: 25% | Change [2]: 4% | Change [3]: 0% | Change [4]: -4%

CSc1ccc(-c2c(-c3ccc(F)cc3)nc3n2CCS3)cc1
Change [1]: 122% | Change [2]: -30% | Change [3]: -30% | Change [4]: -16%

COc1ccc(-c2nc3sccn3c2-c2ccc(OC)cc2)cc1
Change [10]: -9% | Change [11]: -6% | Change [12]: 0% | Change [13]: Not significant

CCN(C)c1ccc(-c2nc3n(c2-c2ccc(N(C)CC)cc2)CCS3)cc1
Change [1]: 69% | Change [2]: -41% | Change [3]: -36% | Change [4]: -31%

Oc1ccc(-c2nc3n(c2-c2ccc(O)cc2)CCS3)cc1
Change [1]: 122% | Change [2]: -7% | Change [3]: 9% | Change [4]: -9%

COc1cccc(-c2nc3n(c2-c2cccc(OC)c2)CC[S+]3[O-])c1 (stereo unspecified)
Change [14]: 59% | Change [15]: 4% | Change [16]: 9% | Change [17]: 7%

COc1ccc(-c2c(-c3ccccc3)nc3n2CCS3)cc1
Change [1]: 112% | Change [2]: -11% | Change [3]: -6% | Change [4]: -15%

COc1ccc(-c2nc3n(c2-c2ccc(OC)c(F)c2)CCS3)cc1F
Change [1]: 88% | Change [2]: 0% | Change [3]: -3% | Change [4]: 1%

COc1ccc(-c2nc(SC)n(C)c2-c2ccc(OC)cc2)cc1
Change [1]: 150% | Change [2]: -31% | Change [3]: -35% | Change [4]: -24%

O=S1(=O)CCn2c1nc(-c1ccc(F)cc1)c2-c1ccc(F)cc1
Change [10]: -17% | Change [14]: 20% | Change [18]: -34% | Change [19]: 3% | Change [15]: -6%
